Results: ChEMBL document CHEMBL3580541, “Mebamamides A and B, Cyclic Lipopeptides Isolated from the Green Alga Derbesia marina” (J Nat Prod, 2015)
The source made the active and inactive calls. The rule behind the calls is not given here.

Key:
[1] = system: HL-60; experiment: Induction of human HL60 cell differentiation into macrophages at 16 nM after 72 hrs by May-Giemsa staining based microscopy; type: functional
In short: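 HL60 cells were grown in RPMI with 10% heat-inactivated FBS, penicillin/streptomycin, amphotericin and L-glutamine at 37 °C in 5% CO2. They were seeded at 2 × 10^4 cells/well and treated for 72 h. Cells were washed once in PBS, stained with May–Giemsa, and examined by light microscopy for macrophage-like morphology.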

[2] = system: HL-60; experiment: Induction of human HL60 cell phagocytotic activity at 16 nM after 48 hrs by trypan based fluorescent microscopy; type: functional
In short: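 HL60 cells were seeded at 2 × 10^4 cells/well. FITC-conjugated latex beads and agent were added together, with TPA at 16 nM as the reference, and cells were incubated for 48 h. Uptake was assessed by fluorescence microscopy using a commercial phagocytosis kit run per the manufacturer's protocol.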

[3] = system: HeLa; experiment: Cytotoxicity against human HeLa cells at 100 uM after 72 hrs by Trypan blue dye exclusion assay; type: functional, cell-based; settings: in the assay text read “MTT assay” for “Trypan blue dye exclusion assay”
In short: (§1)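 MTT read-out of proliferation. HeLa cells were grown in supplemented DMEM with 10% heat-inactivated FBS, seeded at 2 × 10^4 cells/well and cultured overnight. HL60 cells were grown in supplemented RPMI with 10% FBS and seeded at 1 × 10^5 cells/well. Compounds were added at 0.1−100 μM and incubated 72 h at 37 °C, 5% CO2.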

[4] = system: HL-60; experiment: Cytotoxicity against human HL60 cells at 100 uM after 72 hrs by Trypan blue dye exclusion assay; type: functional, cell-based
In short: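 HL60 cells were seeded at 1 × 10^5 cells/well in 24-well plates and exposed to 100 μM compound for 72 h. They were then stained with 0.8 mg/mL trypan blue. Viability was determined by counting stained (dead) cells.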

[5] = system: HL-60; experiment: Induction of cell adhesion in human HL60 cells at 100 uM measured upto 72 hrs by hemocytometry; type: functional, cell-based
In short: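 HL60 cells were seeded at 1 × 10^5 cells/well in 200 μL medium and given 100 μM compound; TPA at 16 nM served as comparator. Both fractions were counted by hemocytometer. Means ± SD of quadruplicate determinations.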

[6] = system: HL-60; experiment: Induction of human HL60 cell differentiation into macrophages at 100 uM after 72 hrs by May-Giemsa staining based microscopy; type: functional
In short: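 Differentiation was judged by morphology. HL60 cells were seeded at 2 × 10^4 cells/well in 200 μL medium, treated 72 h with 100 μM compound or 16 nM TPA, washed once in PBS, stained with May−Giemsa and examined by light microscopy.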

[7] = system: HL-60; experiment: Induction of human HL60 cell phagocytotic activity at 100 uM after 48 hrs by trypan based fluorescent microscopy; type: functional
In short: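 Phagocytosis was run with a commercial kit. HL60 cells were seeded at 2 × 10^4 cells/well in 200 μL medium, given 20 μL FITC-conjugated latex bead suspension plus 100 μM compound or 16 nM TPA, incubated 48 h and examined by fluorescence microscopy.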

[8] = system: HeLa; experiment: Cytotoxicity against human HeLa cells after 72 hrs by Trypan blue dye exclusion assay; type: functional, cell-based; settings: in the assay text read “MTT assay” for “Trypan blue dye exclusion assay”; in short: as §1
[9] = system: HL-60; experiment: Cytotoxicity against human HL60 cells after 72 hrs by Trypan blue dye exclusion assay; type: functional, cell-based; settings: HL-60, 72 h, in the assay text read “MTT assay” for “Trypan blue dye exclusion assay”; in short: as §1

SMILES	Activity [1]	Activity [2]	growth inhibition (GI) [3]	growth inhibition (GI) [4]	Activity [5]	Activity [6]	Activity [7]	IC50 [8] [µM]	IC50 [9] [µM]
CCCCCCCCCCCCCC(=O)O[C@@H]1[C@@H](C)[C@@]2(O)[C@@H](C=C(CO)C[C@]3(O)C(=O)C(C)=C[C@@H]23)[C@@H]2C(C)(C)[C@]12OC(C)=O	Active	Active	–	–	–	–	–	–	–
CC(C)C[C@H](NC(=O)[C@@H](CO)NC(=O)C[C@H](O)CCCC[C@H](O)C(C)C)C(=O)N1CCC[C@H]1C(=O)N[C@H](C)C(=O)N[C@@H]1C(=O)N[C@H](Cc2ccccc2)C(=O)N2CCC[C@H]2C(=O)N[C@H](CC(C)C)C(=O)N[C@@H](C(C)C)C(=O)O[C@@H]1C	–	–	inactive	inactive	Active	Active	Active	–	–
CC(=O)O[C@@H](CCCC[C@@H](O)CC(=O)N[C@H](CO)C(=O)N[C@@H](CC(C)C)C(=O)N1CCC[C@H]1C(=O)N[C@H](C)C(=O)N[C@@H]1C(=O)N[C@H](Cc2ccccc2)C(=O)N2CCC[C@H]2C(=O)N[C@H](CC(C)C)C(=O)N[C@@H](C(C)C)C(=O)O[C@@H]1C)C(C)C	–	–	–	–	inactive	–	–	48	19
